{"source": "the RNAGym collection of RNA variant scans (doi:10.1038/s41586-018-0170-7)", "parents": {"B1": {"name": "tRNA (parent)", "chain": "GUUCCGUUGGCGUAAUGGUAACGCGUCUCCCUCCUAAGGAGAAGACUGCGGGUUCGAGUCCCGUACGGAACG"}}, "data": [{"variants_of": "B1", "assay": "yeast fitness, log relative to wild type (ln ratio); higher = fitter; tRNA-Arg(CCU), competitive growth, 37 C, 1 M NaCl", "outline": "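For each genotype, fitness is defined as the natural log of its generation number over the wild type's. The tRNA-Arg(CCU) variant library was on a HIS3 centromeric plasmid in BY4742 with the chromosomal gene removed, and pools were first grown 4 generations in SC-HIS at 30 °C and then ~6.5 generations (~26.5 h) in SC-HIS 1M NaCl at 37 °C. Generations were calculated from OD-scaled log2 output/input frequency, weighted by inverse variance across replicates, using counts from 125 bp paired-end Illumina sequencing.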", "values": [{"variant": "AGUCCUUUGGCGUAAUGGUAACGCGUCUCCCUCCUAAGGAGACGAUUGCGGGUUCGAGUCCCGUAUGGGGUG", "note": "[G1A U2G G6U A43C C46U C66U A69G A70G C71U]", "yeast fitness (ln)": -0.371}, {"variant": "AGUCCAUUGGCGUAAUGGUAACGCGUCUCCCUCCUAAGGAGAAGACUGCGGGUUCGAGUCCCGUAUGGGUUG", "note": "[G1A U2G G6A C66U A69G A70U C71U]", "yeast fitness (ln)": -0.33}, {"variant": "AGUCCUUUGGCGUAAUGGUAACGCGUCUCCCUCCUAAGGAGACGAUUGCGGGUUCGAGUCCCGUAAGGGUUG", "note": "[G1A U2G G6U A43C C46U C66A A69G A70U C71U]", "yeast fitness (ln)": -0.314}, {"variant": "AGUCCAUUGGCGUAAUGGUAACGCGUCUCCCUCCUAAGGAGAAGACUGCGGGUUCGAGUCCCGUAUGGAGUG", "note": "[G1A U2G G6A C66U A70G C71U]", "yeast fitness (ln)": -0.578}, {"variant": "AGUCCUUUGGCGUAAUGGUAACGCGUCUCCCUCCUAAGGAGACGAUUGCGGGUUCGAGUCCCGUAUGGGAUG", "note": "[G1A U2G G6U A43C C46U C66U A69G C71U]", "yeast fitness (ln)": -0.393}, {"variant": "AGUCCUUUGGCGUAAUGGUAACGCGUCUCCCUCCUAAGGAGACGACUGCGGGUUCGAGUCCCGUACGGGUCG", "note": "[G1A U2G G6U A43C A69G A70U]", "yeast fitness (ln)": -0.456}, {"variant": "AGUCCUUUGGCGUAAUGGUAACGCGUCUCCCUCCUAAGGAGACGACUGCGGGUUCGAGUCCCGUACGGGGCG", "note": "[G1A U2G G6U A43C A69G A70G]", "yeast fitness (ln)": -0.277}, {"variant": "AGUCCAUUGGCGUAAUGGUAACGCGUCUCCCUCCUAAGGAGAAGAUUGCGGGUUCGAGUCCCGUAUGGAAUG", "note": "[G1A U2G G6A C46U C66U C71U]", "yeast fitness (ln)": -0.301}, {"variant": "AGUCCUUUGGCGUAAUGGUAACGCGUCUCCCUCCUAAGGAGACGAUUGCGGGUUCGAGUCCCGUAAGGAGUG", "note": "[G1A U2G G6U A43C C46U C66A A70G C71U]", "yeast fitness (ln)": -0.153}, {"variant": "AGUCCUUUGGCGUAAUGGUAACGCGUCUCCCUCCUAAGGAGACGAUUGCGGGUUCGAGUCCCGUACGGAACG", "note": "[G1A U2G G6U A43C C46U]", "yeast fitness (ln)": -0.117}, {"variant": "AGUCCUUUGGCGUAAUGGUAACGCGUCUCCCUCCUAAGGAGACGACUGCGGGUUCGAGUCCCGUACGGGUUG", "note": "[G1A U2G G6U A43C A69G A70U C71U]", "yeast fitness (ln)": -0.428}, {"variant": "AGUCCUUUGGCGUAAUGGUAACGCGUCUCCCUCCUAAGGAGACGAUUGCGGGUUCGAGUCCCGUAAGGAUUG", "note": "[G1A U2G G6U A43C C46U C66A A70U C71U]", "yeast fitness (ln)": -0.0885}, {"variant": "AGUCCUUUGGCGUAAUGGUAACGCGUCUCCCUCCUAAGGAGACGAUUGCGGGUUCGAGUCCCGUACGGGAUG", "note": "[G1A U2G G6U A43C C46U A69G C71U]", "yeast fitness (ln)": -0.393}, {"variant": "AGUCCUUUGGCGUAAUGGUAACGCGUCUCCCUCCUAAGGAGACGACUGCGGGUUCGAGUCCCGUAUGGGGCG", "note": "[G1A U2G G6U A43C C66U A69G A70G]", "yeast fitness (ln)": -0.371}, {"variant": "AGUCCUUUGGCGUAAUGGUAACGCGUCUCCCUCCUAAGGAGACGACUGCGGGUUCGAGUCCCGUAUGGGUCG", "note": "[G1A U2G G6U A43C C66U A69G A70U]", "yeast fitness (ln)": -0.255}, {"variant": "AGUCCUUUGGCGUAAUGGUAACGCGUCUCCCUCCUAAGGAGACGACUGCGGGUUCGAGUCCCGUAUGGGGUG", "note": "[G1A U2G G6U A43C C66U A69G A70G C71U]", "yeast fitness (ln)": -0.368}, {"variant": "AGUCCUUUGGCGUAAUGGUAACGCGUCUCCCUCCUAAGGAGACGACUGCGGGUUCGAGUCCCGUAAGGAAUG", "note": "[G1A U2G G6U A43C C66A C71U]", "yeast fitness (ln)": -0.265}, {"variant": "AGUCCUUUGGCGUAAUGGUAACGCGUCUCCCUCCUAAGGAGACGACUGCGGGUUCGAGUCCCGUACGGGAUG", "note": "[G1A U2G G6U A43C A69G C71U]", "yeast fitness (ln)": -0.537}, {"variant": "AGUCCUUUGGCGUAAUGGUAACGCGUCUCCCUCCUAAGGAGACGACUGCGGGUUCGAGUCCCGUACGGAUUG", "note": "[G1A U2G G6U A43C A70U C71U]", "yeast fitness (ln)": -0.41}, {"variant": "AGUCCUUUGGCGUAAUGGUAACGCGUCUCCCUCCUAAGGAGACGACUGCGGGUUCGAGUCCCGUAAGGAUUG", "note": "[G1A U2G G6U A43C C66A A70U C71U]", "yeast fitness (ln)": -0.387}, {"variant": "AGUCCUUUGGCGUAAUGGUAACGCGUCUCCCUCCUAAGGAGACGACUGCGGGUUCGAGUCCCGUAUGGGAUG", "note": "[G1A U2G G6U A43C C66U A69G C71U]", "yeast fitness (ln)": -0.437}, {"variant": "AGUCCUUUGGCGUAAUGGUAACGCGUCUCCCUCCUAAGGAGACGACUGCGGGUUCGAGUCCCGUAAGGGUUG", "note": "[G1A U2G G6U A43C C66A A69G A70U C71U]", "yeast fitness (ln)": -0.351}, {"variant": "AGUCCAUUGGCGUAAUGGUAACGCGUCUCCCUCCUAAGGAGAAGACUGCGGGUUCGAGUCCCGUACGGAAUG", "note": "[G1A U2G G6A C71U]", "yeast fitness (ln)": -0.136}, {"variant": "AGUCCUUUGGCGUAAUGGUAACGCGUCUCCCUCCUAAGGAGACGAUUGCGGGUUCGAGUCCCGUAAGGAAUG", "note": "[G1A U2G G6U A43C C46U C66A C71U]", "yeast fitness (ln)": -0.234}, {"variant": "AGUCCAUUGGCGUAAUGGUAACGCGUCUCCCUCCUAAGGAGAAGAUUGCGGGUUCGAGUCCCGUAUGGAUUG", "note": "[G1A U2G G6A C46U C66U A70U C71U]", "yeast fitness (ln)": -0.00784}, {"variant": "AGUCCAUUGGCGUAAUGGUAACGCGUCUCCCUCCUAAGGAGAAGACUGCGGGUUCGAGUCCCGUAUGGAUUG", "note": "[G1A U2G G6A C66U A70U C71U]", "yeast fitness (ln)": -0.0116}, {"variant": "AGUCCUUUGGCGUAAUGGUAACGCGUCUCCCUCCUAAGGAGACGAUUGCGGGUUCGAGUCCCGUAAGGGGUG", "note": "[G1A U2G G6U A43C C46U C66A A69G A70G C71U]", "yeast fitness (ln)": -0.378}, {"variant": "AGUCCAUUGGCGUAAUGGUAACGCGUCUCCCUCCUAAGGAGAAGAUUGCGGGUUCGAGUCCCGUAUGGAUCG", "note": "[G1A U2G G6A C46U C66U A70U]", "yeast fitness (ln)": -0.251}, {"variant": "AGUCCUUUGGCGUAAUGGUAACGCGUCUCCCUCCUAAGGAGACGAUUGCGGGUUCGAGUCCCGUAUGGGGCG", "note": "[G1A U2G G6U A43C C46U C66U A69G A70G]", "yeast fitness (ln)": -0.365}, {"variant": "AGUCCUUUGGCGUAAUGGUAACGCGUCUCCCUCCUAAGGAGACGAUUGCGGGUUCGAGUCCCGUAUGGGUCG", "note": "[G1A U2G G6U A43C C46U C66U A69G A70U]", "yeast fitness (ln)": -0.299}, {"variant": "AGUCCUUUGGCGUAAUGGUAACGCGUCUCCCUCCUAAGGAGACGAUUGCGGGUUCGAGUCCCGUAAGGAGCG", "note": "[G1A U2G G6U A43C C46U C66A A70G]", "yeast fitness (ln)": -0.178}, {"variant": "AGUCCUUUGGCGUAAUGGUAACGCGUCUCCCUCCUAAGGAGACGAUUGCGGGUUCGAGUCCCGUAAGGAUCG", "note": "[G1A U2G G6U A43C C46U C66A A70U]", "yeast fitness (ln)": -0.303}, {"variant": "AGUCCUUUGGCGUAAUGGUAACGCGUCUCCCUCCUAAGGAGACGAUUGCGGGUUCGAGUCCCGUAAGGAACG", "note": "[G1A U2G G6U A43C C46U C66A]", "yeast fitness (ln)": -0.364}, {"variant": "AGUCCUUUGGCGUAAUGGUAACGCGUCUCCCUCCUAAGGAGACGAUUGCGGGUUCGAGUCCCGUAUGGAACG", "note": "[G1A U2G G6U A43C C46U C66U]", "yeast fitness (ln)": -0.271}, {"variant": "AGUCCUUUGGCGUAAUGGUAACGCGUCUCCCUCCUAAGGAGACGAUUGCGGGUUCGAGUCCCGUACGGAGUG", "note": "[G1A U2G G6U A43C C46U A70G C71U]", "yeast fitness (ln)": -0.338}, {"variant": "AGUCCUUUGGCGUAAUGGUAACGCGUCUCCCUCCUAAGGAGACGAUUGCGGGUUCGAGUCCCGUAUGGAGUG", "note": "[G1A U2G G6U A43C C46U C66U A70G C71U]", "yeast fitness (ln)": -0.418}, {"variant": "AGUCCUUUGGCGUAAUGGUAACGCGUCUCCCUCCUAAGGAGACGAUUGCGGGUUCGAGUCCCGUAAGGGUCG", "note": "[G1A U2G G6U A43C C46U C66A A69G A70U]", "yeast fitness (ln)": -0.256}, {"variant": "AGUCCAUUGGCGUAAUGGUAACGCGUCUCCCUCCUAAGGAGAAGACUGCGGGUUCGAGUCCCGUAAGGGGUG", "note": "[G1A U2G G6A C66A A69G A70G C71U]", "yeast fitness (ln)": -0.257}]}]}
